Laboratory results published in ChEMBL document CHEMBL5030505, “Assessment of NR4A Ligands That Directly Bind and Modulate the Orphan Nuclear Receptor Nurr1” (J Med Chem, 2020).
Calls of active or inactive are those of the source. No cut-off for these calls is given here.

What was measured:
Format in all cases: cell-based
[1] = target: Nuclear receptor subfamily 4 group A member 2 (Homo sapiens) (UniProt P43354); test: Modulation of full length human Nurr1 expressed in HEK293T cells co-transfected with RXRalpha and luciferase reporter plasmid harboring NBRE response element assessed as increase in luciferase activity incubated for 18 hrs by luciferase reporter gene assay; conditions: filed as modulator, dose 0.01-1 µM
Summary of the method: (§1)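 Full-length Nurr1 plasmid, alone (2 μg) or 1 μg plus full-length RXRα (1 μg), cotransfected with 3xNBRE- or 3xNurRE-luciferase reporter (6 μg) using Lipofectamine 2000, 18 h. Cells replated at 10,000/well for 4 h. Four ligand concentrations, or vehicle (water, ethanol or DMSO), added in quadruplicate for 18 h. Luciferase read. Fold change vs vehicle, mean ± s.e.m., one-way ANOVA vs vehicle.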

PC-12 [2] = test: Cytotoxicity in rat PC-12 cells assessed as reduction in cell viability at 0.01 to 1 uM incubated for 18 hrs by Cell Titer-Glo assay; conditions: pc-12, 18 h, dose 0.01-1 µM
Summary of the method: (§2)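 Cells seeded at 1.5 million per 10-cm dish. Next day they were replated at 10,000 cells/well and rested 4 h. Ligand or vehicle (water, ethanol or DMSO, by ligand) was added in dose-response format in quadruplicate. After 18 h, viability was read by CellTiter-Glo luminescence. Data are mean ± s.e.m., generally representative of 2 independent experiments. One-way ANOVA versus vehicle.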

[3] = target: Nuclear receptor subfamily 4 group A member 2 (Homo sapiens) (UniProt P43354); test: Modulation of full length human Nurr1 expressed in SKNBE(2) cells co-transfected with RXRalpha and luciferase reporter plasmid harboring NBRE response element assessed as increase in luciferase activity incubated for 18 hrs by luciferase reporter gene assay; conditions: SKNBE2, filed as modulator, dose 0.01-1 µM
Summary of the method: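 SK-N-BE(2)-C cells were kept in 1:1 EMEM/F12 with 10% FBS at 37°C and 5% CO2. They were cotransfected with full-length Nurr1 (1 μg), full-length RXRα (1 μg) and 3xNBRE- or 3xNurRE-luc reporter (6 μg) for 18 h, replated at 10,000 cells/well for 4 h, and then treated with ligand or vehicle in quadruplicate for 18 h. The readout was luciferase luminescence as fold over vehicle, reported as mean ± s.e.m. (n=4) from 2 independent experiments, one-way ANOVA.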

[4] = target: Nuclear receptor subfamily 4 group A member 2 (Homo sapiens) (UniProt P43354); test: Modulation of full length human Nurr1 expressed in SKNBE(2) cells co-transfected with luciferase reporter plasmid harboring NurRE response element assessed as increase in luciferase activity incubated for 18 hrs by luciferase reporter gene assay; conditions: SKNBE2, filed as modulator, dose 0.01-1 µM
[5] = target: Nuclear receptor subfamily 4 group A member 2 (Homo sapiens) (UniProt P43354); test: Modulation of full length human Nurr1 expressed in PC12 cells co-transfected with RXRalpha and luciferase reporter plasmid harboring NBRE response element assessed as increase in luciferase activity incubated for 18 hrs by luciferase reporter gene assay; conditions: PC-12, filed as modulator, dose 0.01-1 µM
Summary of the method: (§3)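 PC12 cells were grown at 37°C and 5% CO2 in […] medium with 15% horse serum and 2.5% FBS. They were transfected with full-length Nurr1 (1 μg) plus full-length RXRα (1 μg) and 3xNBRE- or 3xNurRE-luciferase reporter (6 μg) for 18 h, then replated at 10,000 cells/well for 4 h. Ligand or vehicle (water, ethanol or DMSO) was added in quadruplicate for 18 h. Luminescence was read as fold change over vehicle. Results are mean ± s.e.m., n=4, from 2 independent experiments, analysed by one-way ANOVA against vehicle.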

PC-12 [6] = test: Modulation of Gal4-fused VP16 expressed in PC12 cells co-transfected with UAS repoter gene assessed as increase in luciferase activity at 0.01 to 1 uM incubated for 18 hrs by luciferase reporter gene assay; conditions: Human alphaherpesvirus 2, filed as modulator, dose 0.01-1 µM
Summary of the method: (§4)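 Cells in 10-cm dishes were transfected with Gal4-VP16 expression plasmid (2 μg) plus 5xUAS-luciferase reporter (2 μg) for 18 h. They were replated at 10,000 cells/well for 4 h, then given ligand or vehicle (water, ethanol or DMSO) in quadruplicate for 18 h. Luciferase was read with Britelite Plus. Fold change is versus vehicle-treated cells, with one-way ANOVA versus vehicle.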

[7] = target: Nuclear receptor subfamily 4 group A member 2 (Homo sapiens) (UniProt P43354); test: Modulation of full length human Nurr1 expressed in SKNBE(2) cells co-transfected with luciferase reporter plasmid harboring NBRE response element assessed as increase in luciferase activity incubated for 18 hrs by luciferase reporter gene assay; conditions: SKNBE2, filed as modulator, dose 0.01-1 µM
Summary of the method: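 Transfection of SK-N-BE(2)-C cells (1:1 EMEM/F12, 10% FBS, 37°C, 5% CO2) used full-length Nurr1 alone (2 μg, no RXRα) with 3xNBRE- or 3xNurRE-luciferase reporter (6 μg) for 18 h. Cells were replated at 10,000/well for 4 h, then exposed to ligand or vehicle in quadruplicate for 18 h. Luminescence was expressed as fold over vehicle, as mean ± s.e.m. (n=4) from 2 independent experiments, one-way ANOVA against vehicle.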

[8] = target: Nuclear receptor subfamily 4 group A member 2 (Homo sapiens) (UniProt P43354); test: Modulation of full length human Nurr1 expressed in HEK293T cells co-transfected with RXRalpha and luciferase reporter plasmid harboring NurRE response element assessed as increase in luciferase activity incubated for 18 hrs by luciferase reporter gene assay; conditions: filed as modulator, dose 0.01-1 µM; summary of the method: as §1
[9] = target: Nuclear receptor subfamily 4 group A member 2 (Homo sapiens) (UniProt P43354); test: Modulation of full length human Nurr1 expressed in PC12 cells co-transfected with luciferase reporter plasmid harboring NurRE response element assessed as increase in luciferase activity incubated for 18 hrs by luciferase reporter gene assay; conditions: PC-12, filed as modulator, dose 0.01-1 µM
Summary of the method: (§5)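 Here PC12 cells (FK-12 medium, 15% horse serum, 2.5% FBS, 37°C, 5% CO2) received full-length Nurr1 (2 μg) without RXRα, plus 3xNBRE- or 3xNurRE-luciferase reporter (6 μg), for 18 h. Cells were replated at 10,000/well for 4 h, then treated with ligand or vehicle in quadruplicate for 18 h. Luciferase luminescence was normalized to vehicle-treated cells. Results are mean ± s.e.m. (n=4) from 2 independent experiments, with one-way ANOVA against vehicle.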

SK-N-BE(2) [10] = test: Cytotoxicity in human SKNBE2 cells assessed as reduction in cell viability at 0.01 to 1 uM incubated for 18 hrs by Cell Titer-Glo assay; conditions: dose 0.01-1 µM; summary of the method: as §2
[11] = target: Nuclear receptor subfamily 4 group A member 2 (Homo sapiens) (UniProt P43354); test: Modulation of full length human Nurr1 expressed in PC12 cells co-transfected with luciferase reporter plasmid harboring NBRE response element assessed as increase in luciferase activity incubated for 18 hrs by luciferase reporter gene assay; conditions: PC-12, filed as modulator, dose 0.01-1 µM; summary of the method: as §5
[12] = target: Nuclear receptor subfamily 4 group A member 2 (Homo sapiens) (UniProt P43354); test: Modulation of full length human Nurr1 expressed in HEK293T cells co-transfected with luciferase reporter plasmid harboring NBRE response element assessed as increase in luciferase activity incubated for 18 hrs by luciferase reporter gene assay; conditions: filed as modulator, dose 0.01-1 µM; summary of the method: as §1
HEK293T = test: Modulation of Gal4-fused VP16 expressed in HEK293T cells co-transfected with UAS repoter gene assessed as increase in luciferase activity at 0.01 to 1 uM incubated for 18 hrs by luciferase reporter gene assay; conditions: Human alphaherpesvirus 2, filed as modulator, dose 0.01-1 µM; summary of the method: as §4
[13] = target: Nuclear receptor subfamily 4 group A member 2 (Homo sapiens) (UniProt P43354); test: Modulation of full length human Nurr1 expressed in PC12 cells co-transfected with RXRalpha and luciferase reporter plasmid harboring NurRE response element assessed as increase in luciferase activity incubated for 18 hrs by luciferase reporter gene assay; conditions: PC-12, filed as modulator, dose 0.01-1 µM; summary of the method: as §3
SKNBE2 = test: Modulation of Gal4-fused VP16 expressed in SKNBE(2) cells co-transfected with UAS repoter gene assessed as increase in luciferase activity at 0.01 to 1 uM incubated for 18 hrs by luciferase reporter gene assay; conditions: Human alphaherpesvirus 2, filed as modulator, dose 0.01-1 µM; summary of the method: as §4
[14] = target: Nuclear receptor subfamily 4 group A member 2 (Homo sapiens) (UniProt P43354); test: Modulation of full length human Nurr1 expressed in HEK293T cells co-transfected with luciferase reporter plasmid harboring NurRE response element assessed as increase in luciferase activity incubated for 18 hrs by luciferase reporter gene assay; conditions: filed as modulator, dose 0.01-1 µM; summary of the method: as §1
HEK-293T [15] = test: Cytotoxicity in human HEK293T cells assessed as reduction in cell viability at 0.01 to 1 uM incubated for 18 hrs by Cell Titer-Glo assay; conditions: dose 0.01-1 µM; summary of the method: as §2
SK-N-BE(2) [16] = test: Cytotoxicity in human SKNBE2 cells assessed as reduction in cell viability at 0.5 to 5 uM incubated for 18 hrs by Cell Titer-Glo assay; conditions: dose 0.5-5 µM; summary of the method: as §2
PC-12 [17] = test: Cytotoxicity in rat PC-12 cells assessed as reduction in cell viability at 0.5 to 5 uM incubated for 18 hrs by Cell Titer-Glo assay; conditions: pc-12, 18 h, dose 0.5-5 µM; summary of the method: as §2
HEK-293T [18] = test: Cytotoxicity in human HEK293T cells assessed as reduction in cell viability at 0.5 to 5 uM incubated for 18 hrs by Cell Titer-Glo assay; conditions: dose 0.5-5 µM; summary of the method: as §2

Sequence of Nuclear receptor subfamily 4 group A member 2 (Homo sapiens) (P43354 whole entry): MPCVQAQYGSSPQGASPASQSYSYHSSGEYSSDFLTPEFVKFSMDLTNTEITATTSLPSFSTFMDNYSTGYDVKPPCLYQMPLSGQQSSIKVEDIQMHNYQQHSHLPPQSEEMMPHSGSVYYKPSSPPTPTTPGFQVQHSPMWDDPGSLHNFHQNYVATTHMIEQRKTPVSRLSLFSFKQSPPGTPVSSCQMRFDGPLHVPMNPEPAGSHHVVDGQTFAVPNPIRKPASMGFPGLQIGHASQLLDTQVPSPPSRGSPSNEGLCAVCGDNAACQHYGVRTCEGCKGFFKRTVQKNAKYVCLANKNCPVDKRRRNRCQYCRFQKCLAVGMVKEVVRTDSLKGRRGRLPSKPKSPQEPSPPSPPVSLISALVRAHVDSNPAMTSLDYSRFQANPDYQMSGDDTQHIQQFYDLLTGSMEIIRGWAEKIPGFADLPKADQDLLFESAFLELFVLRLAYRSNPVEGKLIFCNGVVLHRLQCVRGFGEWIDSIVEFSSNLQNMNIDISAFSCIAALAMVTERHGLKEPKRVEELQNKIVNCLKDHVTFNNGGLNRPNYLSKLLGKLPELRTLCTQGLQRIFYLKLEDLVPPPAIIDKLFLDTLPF

O=C(Nc1ccccc1)c1cn2cc(-c3ccccn3)ccc2n1
Activity [1]: Dose-Dependent Effect | Activity (PC-12 [2]): Non-Toxic | Activity [3]: Dose-Dependent Effect | Activity [4]: Dose-Dependent Effect | Activity [5]: Dose-Dependent Effect | Activity (PC-12 [6]): Active | Activity [7]: Dose-Dependent Effect | Activity [8]: Dose-Dependent Effect | Activity [9]: Dose-Dependent Effect | Activity (SK-N-BE(2) [10]): Non-Toxic | Activity [11]: Dose-Dependent Effect | Activity [12]: Dose-Dependent Effect | Activity (HEK293T): Active | Activity [13]: Dose-Dependent Effect | Activity (SKNBE2): Active | Activity [14]: Dose-Dependent Effect | Activity (HEK-293T [15]): Non-Toxic

O=C(O)c1ccc2nc(-c3ccc(F)cc3)[nH]c2c1
Activity (SK-N-BE(2) [16]): Non-Toxic | Activity (PC-12 [17]): Non-Toxic | Activity (HEK-293T [18]): Non-Toxic
